In ChEMBL document CHEMBL4130520 (ACS Med Chem Lett, 2017):
Values after ≈ are worked out from the molar mass of the structure shown.

What follows are compounds tested on Mycobacterium tuberculosis (assay: Antitubercular activity against Mycobacterium tuberculosis H37Rv after 4 days by MABA method). Settings: 96 h.
Assay type: functional
Outline: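 Aerobic culture of H37Rv in microplate Alamar blue assay. MIC90 taken as the minimum concentration giving 90% growth inhibition. Each value is the mean of at least two independent determinations. Most compounds were tested as RS,SR diastereomer mixtures; a few were tested only as the pure R,S enantiomer.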

Compound | MIC90 [µg/mL]
COc1nc2ccc(Cl)cc2cc1C(c1ccccc1)C(O)(CCN(C)C)c1cccc2ccccc12 (stereo not given) | 0.71 (≈ 1.39 µM)
COc1cccc(C(c2cc3cc(C#N)ccc3nc2OC)C(O)(CCN(C)C)c2cccc(F)c2)c1F (stereo not given) | 0.18 (≈ 0.348 µM)
COc1cccc(C(c2cc3cc(N4CC5(COC5)C4)ccc3nc2OC)C(O)(CCN(C)C)c2cccc(OC(F)(F)F)c2)c1OC (stereo not given) | 0.75 (≈ 1.12 µM)
COc1nc2ccc(C(=O)N(C)C)cc2cc1C(c1ccccc1)C(O)(CCN(C)C)c1cccc2ccccc12 (stereo not given) | 2.2 (≈ 4.02 µM)
COc1nc2ccc(CC(C)=O)cc2cc1C(c1ccccc1)C(O)(CCN(C)C)c1cccc2ccccc12 (stereo not given) | > 7
COc1cccc([C@H](c2cc3cc(N(C)S(=O)(=O)N(C)C)ccc3nc2OC)[C@@](O)(CCN(C)C)c2cccc(F)c2)c1OC | 1.13 (≈ 1.76 µM)
COc1nc2ccc(Br)cc2cc1C(c1cccc(F)c1)C(O)(CCN(C)C)c1cccc(OC(F)(F)F)c1 (stereo not given) | 0.25 (≈ 0.412 µM)
COc1nc2ccc(N3CC4(COC4)C3)cc2cc1[C@@H](c1ccccc1)[C@@](O)(CCN(C)C)c1cccc2ccccc12 | 0.71 (≈ 1.24 µM)
COc1cccc([C@@H](c2cc3cc(N4CC[S+]([O-])CC4)ccc3nc2OC)[C@@](O)(CCN(C)C)c2cccc(F)c2)c1F | > 5
CCc1ccc2nc(OC)c(C(c3ccccc3)C(O)(CCN(C)C)c3cccc4ccccc34)cc2c1 (stereo not given) | 0.23 (≈ 0.456 µM)
COc1cccc([C@@H](c2cc3cc(N4CC5(COC5)C4)ccc3nc2OC)[C@@](O)(CCN(C)C)c2cccc(C)c2)c1F | 1.1 (≈ 1.88 µM)
CC#Cc1ccc2nc(OC)c(C(c3ccccc3)C(O)(CCN(C)C)c3cccc4ccccc34)cc2c1 (stereo not given) | 6.1 (≈ 11.9 µM)
COc1nc2ccccc2cc1C(c1ccccc1)C(O)(CCN(C)C)c1cccc2ccccc12 (stereo not given) | 1.9 (≈ 3.99 µM)
COc1nc2ccc(C3CC3)cc2cc1C(c1ccccc1)C(O)(CCN(C)C)c1cccc2ccccc12 (stereo not given) | 0.13 (≈ 0.252 µM)
COc1cccc(C(c2cc3cc(Br)ccc3nc2OC)C(O)(CCN(C)C)c2cccc(OC)c2OC)c1OC (stereo not given) | 0.2 (≈ 0.32 µM)
COc1cccc([C@@H](c2cc3cc(N4CCSCC4)ccc3nc2OC)[C@@](O)(CCN(C)C)c2cccc(F)c2)c1F | 0.19 (≈ 0.32 µM)
COc1cccc([C@@H](c2cc3cc(N4CC5(COC5)C4)ccc3nc2OC)[C@@](O)(CCN(C)C)c2cccc(Cl)c2)c1F | 0.31 (≈ 0.511 µM)
COc1cccc([C@](O)(CCN(C)C)[C@H](c2cc3cc(N4CC5(COC5)C4)ccc3nc2OC)c2cccc(OC)c2F)c1 | 0.87 (≈ 1.45 µM)
COc1cccc([C@H](c2cc3cc(N4CCSCC4)ccc3nc2OC)[C@@](O)(CCN(C)C)c2cccc(F)c2)c1OC | 0.28 (≈ 0.462 µM)
COc1cccc([C@H](c2cc3cc(N4CC[S+]([O-])CC4)ccc3nc2OC)[C@@](O)(CCN(C)C)c2cccc(F)c2)c1OC | 4.8 (≈ 7.72 µM)
COc1nc2ccc(N3CCOCC3)cc2cc1C(c1cccc(F)c1)C(O)(CCN(C)C)c1cccc(OC(F)(F)F)c1 (stereo not given) | 0.85 (≈ 1.39 µM)
C#Cc1ccc2nc(OC)c(C(c3ccccc3)C(O)(CCN(C)C)c3cccc(F)c3)cc2c1 (stereo not given) | 0.36 (≈ 0.768 µM)
COc1cccc(C(c2cc3cc(OC(F)(F)F)ccc3nc2OC)C(O)(CCN(C)C)c2cccc(OC(F)(F)F)c2)c1F (stereo not given) | 1.1 (≈ 1.71 µM)
COc1cccc(C(O)(CCN(C)C)C(c2cc3cc(Br)ccc3nc2OC)c2cccc(OC)c2F)c1 (stereo not given) | 0.1 (≈ 0.171 µM)
COc1cccc(C(c2cc3cc(C#N)ccc3nc2OC)C(O)(CCN(C)C)c2cccc(F)c2)c1OC (stereo not given) | 0.17 (≈ 0.321 µM)

Compound | MIC90 [µg/mL]
COc1cccc(C(c2cc3cc(C#N)ccc3nc2OC)C(O)(CCN(C)C)c2cccc(OC(F)(F)F)c2)c1F (stereo not given) | 0.26 (≈ 0.446 µM)
COc1nc2ccc(CN(C)C)cc2cc1C(c1ccccc1)C(O)(CCN(C)C)c1cccc2ccccc12 (stereo not given) | 3.7 (≈ 6.93 µM)
COc1cccc(C(c2cc3cc(N4CCOCC4)ccc3nc2OC)C(O)(CCN(C)C)c2cccc(OC)c2OC)c1OC (stereo not given) | 2.5 (≈ 3.96 µM)
COc1cccc(C(c2cc3cc(C#N)ccc3nc2OC)C(O)(CCN(C)C)c2cccc(C)c2)c1F (stereo not given) | 0.09 (≈ 0.175 µM)
COc1cccc(C(c2cc3cc(C#N)ccc3nc2OC)C(O)(CCN(C)C)c2cccc(OC(F)(F)F)c2)c1OC (stereo not given) | 0.21 (≈ 0.353 µM)
COc1cccc(C(c2cc3cc(Br)ccc3nc2OC)C(O)(CCN(C)C)c2cccc(F)c2)c1F (stereo not given) | 0.1 (≈ 0.175 µM)
COc1nc2ccc(N)cc2cc1C(c1ccccc1)C(O)(CCN(C)C)c1cccc2ccccc12 (stereo not given) | 1.9 (≈ 3.86 µM)
COc1nc2ccc(N(C)S(=O)(=O)N(C)C)cc2cc1[C@@H](c1ccccc1)[C@@](O)(CCN(C)C)c1cccc(F)c1 | 5 (≈ 8.61 µM)
COc1nc2ccc(CO)cc2cc1C(c1ccccc1)C(O)(CCN(C)C)c1cccc2ccccc12 (stereo not given) | 1.6 (≈ 3.16 µM)
COc1cccc(C(c2cc3cc(N4CCCCC4)ccc3nc2OC)C(O)(CCN(C)C)c2cccc(OC(F)(F)F)c2)c1F (stereo not given) | 2.3 (≈ 3.58 µM)
COc1nc2ccc(OC(F)(F)F)cc2cc1C(c1ccccc1)C(O)(CCN(C)C)c1cccc2ccccc12 (stereo not given) | 0.24 (≈ 0.428 µM)
COc1cccc(C(c2cc3cc(N4CC5(COC5)C4)ccc3nc2OC)C(O)(CCN(C)C)c2cccc(OC(F)(F)F)c2)c1F (stereo not given) | 0.77 (≈ 1.17 µM)
COc1nc2ccc(Br)cc2cc1C(c1ccccc1)C(O)(CCN(C)C)c1cccc(F)c1 (stereo not given) | 0.23 (≈ 0.439 µM)
COc1nc2ccc(C)cc2cc1C(c1ccccc1)C(O)(CCN(C)C)c1cccc2ccccc12 (stereo not given) | 1.74 (≈ 3.55 µM)
COc1cccc([C@@H](c2cc3cc(N4CCS(=O)(=O)CC4)ccc3nc2OC)[C@@](O)(CCN(C)C)c2cccc(F)c2)c1F | > 5
COc1cccc([C@@H](c2cc3cc(S(C)(=O)=O)ccc3nc2OC)[C@@](O)(CCN(C)C)c2cccc(F)c2)c1F | 2.3 (≈ 4.03 µM)
COc1nc2ccc(/C=N/O)cc2cc1C(c1ccccc1)C(O)(CCN(C)C)c1cccc2ccccc12 (stereo not given) | 6 (≈ 11.5 µM)
COc1nc2ccc(F)cc2cc1C(c1ccccc1)C(O)(CCN(C)C)c1cccc2ccccc12 (stereo not given) | 0.94 (≈ 1.9 µM)
COc1cccc(C(c2cc3cc(Br)ccc3nc2OC)C(O)(CCN(C)C)c2cccc(F)c2)c1OC (stereo not given) | 0.04 (≈ 0.0686 µM)
COc1nc2ccc(C(=O)O)cc2cc1C(c1ccccc1)C(O)(CCN(C)C)c1cccc2ccccc12 (stereo not given) | > 6.7
COc1cccc(C(c2cc3cc(N4CCOCC4)ccc3nc2OC)C(O)(CCN(C)C)c2cccc(OC(F)(F)F)c2)c1OC (stereo not given) | 0.68 (≈ 1.04 µM)
C=Cc1ccc2nc(OC)c(C(c3ccccc3)C(O)(CCN(C)C)c3cccc4ccccc34)cc2c1 (stereo not given) | 1.9 (≈ 3.78 µM)
COc1nc2ccc(NC3CCCC3)cc2cc1C(c1ccccc1)C(O)(CCN(C)C)c1cccc2ccccc12 (stereo not given) | 1.7 (≈ 3.04 µM)
COc1nc2ccc(C#N)cc2cc1C(c1cccc(F)c1)C(O)(CCN(C)C)c1cccc(OC(F)(F)F)c1 (stereo not given) | 0.47 (≈ 0.849 µM)
COc1cccc(C(c2cc3cc(C#N)ccc3nc2OC)C(O)(CCN(C)C)c2cccc(Cl)c2)c1F (stereo not given) | 0.13 (≈ 0.243 µM)

Compound | MIC90 [µg/mL]
COc1nc2ccc(C#N)cc2cc1C(c1ccccc1)C(O)(CCN(C)C)c1cccc(F)c1 (stereo not given) | 0.69 (≈ 1.47 µM)
C#Cc1ccc2nc(OC)c(C(c3ccccc3)C(O)(CCN(C)C)c3cccc4ccccc34)cc2c1 (stereo not given) | 0.48 (≈ 0.959 µM)
COc1cccc(C(c2cc3cc(F)ccc3nc2OC)C(O)(CCN(C)C)c2cccc(OC(F)(F)F)c2)c1F (stereo not given) | 0.21 (≈ 0.364 µM)
COc1nc2ccc(I)cc2cc1C(c1ccccc1)C(O)(CCN(C)C)c1cccc2ccccc12 (stereo not given) | 0.2 (≈ 0.332 µM)
COc1cccc(C(O)(CCN(C)C)C(c2cc3cc(C#N)ccc3nc2OC)c2cccc(OC)c2F)c1 (stereo not given) | 0.09 (≈ 0.17 µM)
COc1cccc(C(c2cc3cc(N4CC5(COC5)C4)ccc3nc2OC)C(O)(CCN(C)C)c2cccc(F)c2)c1OC (stereo not given) | 0.66 (≈ 1.1 µM)
COc1cccc(C(c2cc3cc(C#N)ccc3nc2OC)C(O)(CCN(C)C)c2cccc(OC)c2OC)c1OC (stereo not given) | 0.34 (≈ 0.595 µM)
COc1nc2ccc(Cl)cc2cc1C(c1cccc(F)c1)C(O)(CCN(C)C)c1cccc(OC(F)(F)F)c1 (stereo not given) | 0.09 (≈ 0.16 µM)
COc1cccc(C(c2cc3cc(Br)ccc3nc2OC)C(O)(CCN(C)C)c2cccc(OC(F)(F)F)c2)c1OC (stereo not given) | 0.09 (≈ 0.139 µM)
COc1cccc([C@@H](c2cc3cc(SC)ccc3nc2OC)[C@@](O)(CCN(C)C)c2cccc(F)c2)c1F | 0.13 (≈ 0.241 µM)
COc1nc2ccc(NC3CCC3)cc2cc1[C@@H](c1ccccc1)[C@@](O)(CCN(C)C)c1cccc2ccccc12 | 0.48 (≈ 0.88 µM)
COc1nc2ccc(N(C)S(=O)(=O)c3ccccc3)cc2cc1[C@@H](c1ccccc1)[C@@](O)(CCN(C)C)c1cccc(F)c1 | 4.1 (≈ 6.68 µM)
COc1cccc(C(c2cc3cc(N4CCNCC4)ccc3nc2OC)C(O)(CCN(C)C)c2cccc(OC(F)(F)F)c2)c1F (stereo not given) | 0.66 (≈ 1.03 µM)
COc1cccc(C(c2cc3cc(N4CCOCC4)ccc3nc2OC)C(O)(CCN(C)C)c2cccc(OC(F)(F)F)c2)c1F (stereo not given) | 0.14 (≈ 0.218 µM)
CO/N=C/c1ccc2nc(OC)c([C@@H](c3ccccc3)[C@](O)(CCN(C)C)c3cccc4ccccc34)cc2c1 | 0.21 (≈ 0.394 µM)
COc1cccc(C(c2cc3cc(Br)ccc3nc2OC)C(O)(CCN(C)C)c2cccc(Cl)c2)c1F (stereo not given) | 0.07 (≈ 0.119 µM)
COc1nc2ccc(C(F)(F)F)cc2cc1C(c1ccccc1)C(O)(CCN(C)C)c1cccc2ccccc12 (stereo not given) | 0.38 (≈ 0.698 µM)
COc1cccc(C(c2cc3cc(Br)ccc3nc2OC)C(O)(CCN(C)C)c2cccc(OC(F)(F)F)c2)c1F (stereo not given) | 0.09 (≈ 0.141 µM)
COc1cccc([C@H](c2cc3cc(N4CCS(=O)(=O)CC4)ccc3nc2OC)[C@@](O)(CCN(C)C)c2cccc(F)c2)c1OC | > 5
COc1nc2ccc(CN)cc2cc1C(c1ccccc1)C(O)(CCN(C)C)c1cccc2ccccc12 (stereo not given) | > 12
COc1cccc(C(c2cc3cc(Cl)ccc3nc2OC)C(O)(CCN(C)C)c2cccc(OC)c2OC)c1OC (stereo not given) | 0.25 (≈ 0.43 µM)
COc1cccc(C(c2cc3cc(Br)ccc3nc2OC)C(O)(CCN(C)C)c2cccc(C)c2)c1F (stereo not given) | 0.04 (≈ 0.0705 µM)
COc1cccc(C(c2cc3cc(N4CC5(COC5)C4)ccc3nc2OC)[C@@](O)(CCN(C)C)c2cccc(F)c2)c1F (single isomer, unassigned) | 0.51 (≈ 0.865 µM)
COc1nc2ccc(Br)cc2cc1[C@@H](c1ccccc1)[C@@](O)(CCN(C)C)c1cccc2ccccc12 [BEDAQUILINE] | 0.09 (≈ 0.162 µM)

The compounds below were run against Voltage-gated inwardly rectifying potassium channel KCNH2 (Homo sapiens, UniProt Q12809) (assay: Inhibition of human ERG). Settings: not given.
Voltage-gated inwardly rectifying potassium channel KCNH2, sequence (Q12809 whole entry): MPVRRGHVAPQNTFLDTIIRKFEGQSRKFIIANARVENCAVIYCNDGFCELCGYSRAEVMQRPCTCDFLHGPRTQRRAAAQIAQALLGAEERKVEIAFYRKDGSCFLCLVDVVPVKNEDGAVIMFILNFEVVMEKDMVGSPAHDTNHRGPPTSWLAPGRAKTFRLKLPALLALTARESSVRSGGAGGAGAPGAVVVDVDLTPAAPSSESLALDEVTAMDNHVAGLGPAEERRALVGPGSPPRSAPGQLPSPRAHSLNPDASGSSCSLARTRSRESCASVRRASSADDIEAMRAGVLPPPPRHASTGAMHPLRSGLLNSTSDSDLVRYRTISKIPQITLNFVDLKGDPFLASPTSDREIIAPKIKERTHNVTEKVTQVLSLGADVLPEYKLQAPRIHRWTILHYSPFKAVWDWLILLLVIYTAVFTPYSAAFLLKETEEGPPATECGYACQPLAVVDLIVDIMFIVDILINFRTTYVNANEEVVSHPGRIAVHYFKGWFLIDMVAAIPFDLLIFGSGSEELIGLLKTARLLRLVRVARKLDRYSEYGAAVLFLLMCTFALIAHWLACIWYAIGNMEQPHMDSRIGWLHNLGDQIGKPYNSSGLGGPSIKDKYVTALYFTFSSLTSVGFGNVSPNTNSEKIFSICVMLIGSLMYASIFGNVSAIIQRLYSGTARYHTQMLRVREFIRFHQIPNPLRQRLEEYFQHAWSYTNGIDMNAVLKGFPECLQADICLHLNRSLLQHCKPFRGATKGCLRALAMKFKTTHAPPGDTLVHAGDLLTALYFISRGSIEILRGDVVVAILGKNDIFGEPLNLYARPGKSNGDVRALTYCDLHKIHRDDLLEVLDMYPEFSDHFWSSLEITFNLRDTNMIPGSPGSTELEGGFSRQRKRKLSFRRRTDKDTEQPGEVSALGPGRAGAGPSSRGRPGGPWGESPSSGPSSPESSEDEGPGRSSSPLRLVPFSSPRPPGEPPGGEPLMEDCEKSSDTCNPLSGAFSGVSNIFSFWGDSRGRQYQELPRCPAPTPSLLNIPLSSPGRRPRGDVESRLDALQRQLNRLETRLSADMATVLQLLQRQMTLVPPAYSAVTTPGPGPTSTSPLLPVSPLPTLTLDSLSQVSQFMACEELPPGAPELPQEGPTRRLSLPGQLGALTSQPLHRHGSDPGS

Compound | IC50 [µM]
COc1nc2ccc(Cl)cc2cc1C(c1ccccc1)C(O)(CCN(C)C)c1cccc2ccccc12 (stereo not given) | 6.9
COc1nc2ccc(C(=O)N(C)C)cc2cc1C(c1ccccc1)C(O)(CCN(C)C)c1cccc2ccccc12 (stereo not given) | 6.3
COc1nc2ccc(CC(C)=O)cc2cc1C(c1ccccc1)C(O)(CCN(C)C)c1cccc2ccccc12 (stereo not given) | 10
CC#Cc1ccc2nc(OC)c(C(c3ccccc3)C(O)(CCN(C)C)c3cccc4ccccc34)cc2c1 (stereo not given) | 7.9
COc1nc2ccccc2cc1C(c1ccccc1)C(O)(CCN(C)C)c1cccc2ccccc12 (stereo not given) | 1.6
COc1nc2ccc(CN(C)C)cc2cc1C(c1ccccc1)C(O)(CCN(C)C)c1cccc2ccccc12 (stereo not given) | 4.8
COc1nc2ccc(CO)cc2cc1C(c1ccccc1)C(O)(CCN(C)C)c1cccc2ccccc12 (stereo not given) | 10
COc1nc2ccc(/C=N/O)cc2cc1C(c1ccccc1)C(O)(CCN(C)C)c1cccc2ccccc12 (stereo not given) | 3.5
COc1nc2ccc(C(=O)O)cc2cc1C(c1ccccc1)C(O)(CCN(C)C)c1cccc2ccccc12 (stereo not given) | 10
CO/N=C/c1ccc2nc(OC)c([C@@H](c3ccccc3)[C@](O)(CCN(C)C)c3cccc4ccccc34)cc2c1 | 2.2
COc1nc2ccc(CN)cc2cc1C(c1ccccc1)C(O)(CCN(C)C)c1cccc2ccccc12 (stereo not given) | 1.7
